Assay results published in ChEMBL document CHEMBL2040834, “Synthesis, crystal structures and electronic properties of isomers of chloro-pyridinylvinyl-1H-indoles” (Eur J Med Chem, 2012).
Converted amounts (≈) assume the structure as drawn.

Assays:
[1] = Solubility of the compound in 0.1 M of boric acid at pH 9 by HTS-PCF filter plate analysis; format: physicochemical; details: buffer
In short: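 Solubility measured by filter-plate filtration at 2.5% final DMSO. Buffers: pH 1.0 (0.1 M HCl, 20 mM NaCl), pH 7.4 (50 mM phosphate, 30 mM NaCl), pH 9.0 (0.1 M boric acid, 20 mM NaCl). Filtrate quantified by C18 LC/MS with UV detection at 254 nm, using a 5–95% acetonitrile gradient in 0.1% acetic acid.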

[2] = molecular target: T1, Tryptophan 2,3-dioxygenase (Homo sapiens, UniProt P48775); experiment: Inhibition of human purified TDO assessed as formation of kynurenine from N-formylkynurenine preincubated for 10 mins measured after 5 to 20 mins by discontinuous colorimetric method
[3] = molecular target: T1, Tryptophan 2,3-dioxygenase; experiment: Competitive inhibition of human purified TDO by Henri-Michaelis-Menten equation analysis
In short: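 Recombinant human TDO expressed in E. coli, purified. Kynurenine formation read at 480 nm with Ehrlich's reagent after TCA stop and 65 °C hydrolysis. L-Trp and inhibitor concentrations both varied. Initial rates fitted to Henri–Michaelis–Menten equation for competitive Ki; Km obtained from the same data.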

[4] = molecular target: T1, Tryptophan 2,3-dioxygenase; experiment: Inhibition of human purified TDO assessed as initial rate of L-Trp oxidation at 100 uM of substrate concentration

T1 sequence (P48775 whole entry): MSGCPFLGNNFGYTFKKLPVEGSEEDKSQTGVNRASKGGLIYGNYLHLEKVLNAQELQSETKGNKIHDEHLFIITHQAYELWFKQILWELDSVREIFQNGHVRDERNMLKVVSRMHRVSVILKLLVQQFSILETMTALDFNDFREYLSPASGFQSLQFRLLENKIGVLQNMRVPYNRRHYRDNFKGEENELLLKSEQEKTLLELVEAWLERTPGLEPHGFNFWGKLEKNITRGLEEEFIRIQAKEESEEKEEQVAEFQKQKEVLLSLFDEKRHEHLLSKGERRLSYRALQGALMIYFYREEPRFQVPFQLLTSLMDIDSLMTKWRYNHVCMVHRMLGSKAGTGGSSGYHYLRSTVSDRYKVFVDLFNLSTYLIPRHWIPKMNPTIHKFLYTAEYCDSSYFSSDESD

Row | solubility [1] [mg/mL] | IC50 [2] [µM] | Ki [3] [µM] | IC50 [4] [µM] | SMILES
1 | 76 (≈ 298 mM) | 10 |  |  | Clc1ccc2[nH]cc(/C=C/c3cccnc3)c2c1
2 | 32.1 (≈ 126 mM) | 5 |  |  | Clc1ccc2c(/C=C/c3cccnc3)c[nH]c2c1
3 | 6 (≈ 23.6 mM) | > 50 | 21 | 32 | Clc1cccc2c(/C=C/c3cccnc3)c[nH]c12
